What follows are compounds tested against T1, 5-hydroxytryptamine receptor 6 (Homo sapiens, UniProt P50406) (assay: Antagonist activity at human recombinant 5HT6 receptor expressed in HEK293 cells assessed as inhibition of serotonin-induced cAMP production).
Format: functional, cell-based
Summary of the method: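 HEK293 cells stably expressing recombinant human 5-HT6R, stimulated with serotonin. cAMP from adenylyl cyclase measured by LANCE. Compounds screened at 5 and 10 μM. IC50 determined for compounds giving more than 50% inhibition of cAMP synthesis at 5 μM.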

T1 sequence (P50406 whole entry): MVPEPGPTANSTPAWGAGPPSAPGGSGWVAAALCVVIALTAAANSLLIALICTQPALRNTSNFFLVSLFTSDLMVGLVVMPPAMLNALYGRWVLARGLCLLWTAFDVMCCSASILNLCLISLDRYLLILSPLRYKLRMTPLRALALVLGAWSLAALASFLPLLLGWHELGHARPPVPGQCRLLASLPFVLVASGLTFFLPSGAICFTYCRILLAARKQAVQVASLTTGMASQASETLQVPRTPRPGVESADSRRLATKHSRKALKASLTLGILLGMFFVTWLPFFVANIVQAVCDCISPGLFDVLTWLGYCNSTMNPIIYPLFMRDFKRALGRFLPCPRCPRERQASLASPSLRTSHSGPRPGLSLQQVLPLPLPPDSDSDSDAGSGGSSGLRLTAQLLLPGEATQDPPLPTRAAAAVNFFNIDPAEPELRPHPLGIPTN

Row | IC50 [nM] | Structure (SMILES)
1 | 170 | O=S(=O)(c1cccc(Cl)c1)c1nnn2c1nc(NC1CCCC1)c1sccc12
2 | 600 | Cc1ccc(S(=O)(=O)c2nnn3c2nc(NCc2ccccc2Cl)c2sccc23)cc1C
3 | 1290 | COCCCNc1nc2c(S(=O)(=O)c3cc(C)ccc3C)nnn2c2ccsc12
4 | 1900 | CCc1ccc(S(=O)(=O)c2nnn3c2nc(N(CC)CC)c2sccc23)cc1
5 | 470 | COc1ccccc1CNc1nc2c(S(=O)(=O)c3ccc(C)c(C)c3)nnn2c2ccsc12
6 | 1170 | O=S(=O)(c1ccccc1)c1nnn2c1nc(NCc1ccc(Cl)cc1)c1sccc12
7 | 260 | Cc1ccc(S(=O)(=O)c2nnn3c2nc(NCc2ccccc2)c2sccc23)cc1
8 | 2000 | CC1CCCN(c2nc3c(S(=O)(=O)c4cccc(Cl)c4)nnn3c3ccsc23)C1 (stereo unspecified)
9 | 3810 | Cc1ccc(S(=O)(=O)c2nnn3c2nc(Nc2cccc(F)c2)c2sccc23)cc1
10 | 1930 | Cc1ccc(C)c(S(=O)(=O)c2nnn3c2nc(N2CCOCC2)c2sccc23)c1
11 | 900 | COc1cccc(Nc2nc3c(S(=O)(=O)c4ccc(C(C)C)cc4)nnn3c3ccsc23)c1
12 | > 5000 | CC(C)CCNc1nc2c(S(=O)(=O)c3ccc(C(C)C)cc3)nnn2c2ccsc12
13 | 750 | Cc1ccc(S(=O)(=O)c2nnn3c2nc(NC(C)C)c2sccc23)cc1C
14 | 110 | COCCNc1nc2c(S(=O)(=O)c3cccc(Cl)c3)nnn2c2ccsc12
15 | 5220 | Cc1ccc(S(=O)(=O)c2nnn3c2nc(Nc2cccc(C)c2)c2sccc23)cc1
16 | 68 | CC(C)CCNc1nc2c(S(=O)(=O)c3cccc(Cl)c3)nnn2c2ccsc12
17 | 1040 | O=S(=O)(c1cccc(Cl)c1)c1nnn2c1nc(N1CCOCC1)c1sccc12
18 | 2210 | COc1cccc(CNc2nc3c(S(=O)(=O)c4ccc(C)cc4)nnn3c3ccsc23)c1

Row | IC50 [nM] | Structure (SMILES)
19 | 540 | CC(Nc1nc2c(S(=O)(=O)c3ccc(Br)cc3)nnn2c2ccsc12)c1ccccc1 (stereo unspecified)
20 | 2500 | O=S(=O)(c1cccc(Cl)c1)c1nnn2c1nc(Nc1ccc(F)cc1)c1sccc12
21 | 170 | O=S(=O)(c1ccccc1)c1nnn2c1nc(NC1CCCCCC1)c1sccc12
22 | 1190 | CN(Cc1ccccc1)c1nc2c(S(=O)(=O)c3ccc(Cl)cc3)nnn2c2ccsc12
23 | 590 | Cc1ccc(C)c(S(=O)(=O)c2nnn3c2nc(NC2CCCC2)c2sccc23)c1
24 | 270 | O=S(=O)(c1ccc(Cl)cc1)c1nnn2c1nc(NCc1ccccc1)c1sccc12
25 | 280 | CC(Nc1nc2c(S(=O)(=O)c3ccc(Cl)cc3)nnn2c2ccsc12)c1ccccc1 (stereo unspecified)
26 | 1600 | CCc1ccc(S(=O)(=O)c2nnn3c2nc(NC(C)C)c2sccc23)cc1
27 | 32 | O=S(=O)(c1ccccc1)c1nnn2c1nc(NCc1ccccc1Cl)c1sccc12
28 | 480 | O=S(=O)(c1cccc(Cl)c1)c1nnn2c1nc(NCc1ccc(F)cc1)c1sccc12
29 | 930 | COc1ccccc1CNc1nc2c(S(=O)(=O)c3ccc(Br)cc3)nnn2c2ccsc12
30 | 1150 | COc1ccccc1CNc1nc2c(S(=O)(=O)c3ccc(Cl)cc3)nnn2c2ccsc12
31 | > 5000 | CCc1ccc(S(=O)(=O)c2nnn3c2nc(NCCC(C)C)c2sccc23)cc1
32 | 860 | COCCNc1nc2c(S(=O)(=O)c3cc(C)ccc3C)nnn2c2ccsc12
33 | 580 | Cc1ccc(S(=O)(=O)c2nnn3c2nc(NCCC(C)C)c2sccc23)cc1
34 | 780 | COc1ccccc1CNc1nc2c(S(=O)(=O)c3cccc(Cl)c3)nnn2c2ccsc12
35 | 690 | Nc1nc2c(S(=O)(=O)c3cccc(Cl)c3)nnn2c2ccsc12
36 | 69 | CCCCNc1nc2c(S(=O)(=O)c3ccccc3)nnn2c2ccsc12

The remaining lines, values behind:

Row | Structure (SMILES) | IC50 [nM]
37 | O=S(=O)(c1cccc(Cl)c1)c1nnn2c1nc(NCc1ccco1)c1sccc12 | 190
38 | Cc1ccc(S(=O)(=O)c2nnn3c2nc(NCc2ccc(F)cc2)c2sccc23)cc1C | 520
39 | Cc1ccc(S(=O)(=O)c2nnn3c2nc(NC2CCCCC2)c2sccc23)cc1C | 820
40 | O=S(=O)(c1ccccc1)c1nnn2c1nc(Nc1ccccc1)c1sccc12 | 5000
41 | O=S(=O)(c1ccccc1)c1nnn2c1nc(NCCc1ccccc1)c1sccc12 | 1160
42 | O=S(=O)(c1ccccc1)c1nnn2c1nc(Nc1cccc(C(F)(F)F)c1)c1sccc12 | 820
43 | CC1CCN(c2nc3c(S(=O)(=O)c4cccc(Cl)c4)nnn3c3ccsc23)CC1 | 1120
44 | CC(C)Nc1nc2c(S(=O)(=O)c3cccc(Cl)c3)nnn2c2ccsc12 | 470
45 | CC(Nc1nc2c(S(=O)(=O)c3cccc(Cl)c3)nnn2c2ccsc12)c1ccccc1 (stereo unspecified) | 150
46 | Cc1ccc(S(=O)(=O)c2nnn3c2nc(NC2CCCCCC2)c2sccc23)cc1C | 350
47 | CN(Cc1ccccc1)c1nc2c(S(=O)(=O)c3ccc(Br)cc3)nnn2c2ccsc12 | 1950
48 | Cc1ccc(C)c(S(=O)(=O)c2nnn3c2nc(N2CCCCC2)c2sccc23)c1 | 1520
49 | CCc1ccc(S(=O)(=O)c2nnn3c2nc(NCCCOC)c2sccc23)cc1 | > 5000
50 | COc1cccc(Nc2nc3c(S(=O)(=O)c4ccc(C)c(C)c4)nnn3c3ccsc23)c1 | 860
51 | O=S(=O)(c1ccc(Cl)cc1)c1nnn2c1nc(NCc1cccs1)c1sccc12 | 650
52 | O=S(=O)(c1ccc(Cl)cc1)c1nnn2c1nc(NCC1CCCO1)c1sccc12 (stereo unspecified) | 480
53 | CCc1ccc(S(=O)(=O)c2nnn3c2nc(NCCc2ccccc2)c2sccc23)cc1 | 1050
54 | Cc1ccc(S(=O)(=O)c2nnn3c2nc(NC2CCCCC2)c2sccc23)cc1 | 730
55 | Nc1nc2c(S(=O)(=O)c3ccc(Br)cc3)nnn2c2ccsc12 | 610
56 | CCN(Cc1ccccc1)c1nc2c(S(=O)(=O)c3ccc(C)cc3)nnn2c2ccsc12 | 300
57 | Cc1ccc(C)c(S(=O)(=O)c2nnn3c2nc(NCCCc2ccccc2)c2sccc23)c1 | 1220
58 | CC1CCCN(c2nc3c(S(=O)(=O)c4ccccc4)nnn3c3ccsc23)C1 (stereo unspecified) | 2030
59 | CCN(Cc1ccccc1)c1nc2c(S(=O)(=O)c3cccc(Cl)c3)nnn2c2ccsc12 | 540
60 | Cc1cc(Cl)cc(Nc2nc3c(S(=O)(=O)c4ccc(C)c(C)c4)nnn3c3ccsc23)c1 | 2260
61 | COCCNc1nc2c(S(=O)(=O)c3ccc(C)c(C)c3)nnn2c2ccsc12 | 1570
62 | O=S(=O)(c1cccc(Cl)c1)c1nnn2c1nc(NCc1cccs1)c1sccc12 | 150
63 | CCCCNc1nc2c(S(=O)(=O)c3ccc(C(C)C)cc3)nnn2c2ccsc12 | > 5000
64 | O=S(=O)(c1cccc(Cl)c1)c1nnn2c1nc(NCC1CCCO1)c1sccc12 (stereo unspecified) | 29
65 | Cc1ccc(Nc2nc3c(S(=O)(=O)c4ccc(C(C)C)cc4)nnn3c3ccsc23)cc1C | 1110

Each compound was assayed against T1, 5-hydroxytryptamine receptor 6 (assay: Binding affinity to human recombinant 5HT6 receptor expressed in HEK293 cells by radioligand displacement assay).
Format: cell-based
Summary of the method: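 Competitive radioligand binding at the 5-HT6 receptor, run by MDS Pharma Services as part of a serotonin receptor panel. IC50 and Ki values derived.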

Row | IC50 [nM] | Ki [nM] | Structure (SMILES)
66 | 188 | 87.5 | O=S(=O)(c1ccccc1)c1nnn2c1nc(N1CCCC1)c1sccc12
67 | 56.7 | 26.3 | CC12CC3CC(C)(C1)CC(Nc1nc4c(S(=O)(=O)c5ccccc5)nnn4c4ccsc14)(C3)C2
68 | 221 | 103 | CC(Nc1nc2c(S(=O)(=O)c3ccccc3)nnn2c2ccsc12)C12CC3CC(CC(C3)C1)C2 (stereo unspecified)
69 | 62.1 | 28.8 | O=S(=O)(c1ccc(Br)cc1)c1nnn2c1nc(NCc1ccc3c(c1)OCO3)c1sccc12
70 | 34.3 | 15.9 | CC(C)CCNc1nc2c(S(=O)(=O)c3ccc(Br)cc3)nnn2c2ccsc12
71 | > 300 |  | CN(C)CCNc1nc2c(S(=O)(=O)c3ccccc3)nnn2c2ccsc12

Source: ChEMBL document CHEMBL1177669, “Synthesis and biological study of 3-(phenylsulfonyl)thieno[2,3-e][1,2,3]triazolo[1,5-a]pyrimidines as potent and selective serotonin 5-HT6 receptor antagonists” (Bioorg Med Chem, 2010)
